{"data": "Experimental data collected from several papers", "target": "Ephrin type-A receptor 2 (EPHA2, Homo sapiens, UniProt P29317)", "note": "Protocols differ between the studies behind these lines."}
{"SMILES": "Nc1ncnc2occ(-c3ccc(NC(=O)Nc4cc(C(F)(F)F)ccc4F)cc3)c12", "effect on": "cell-free assay", "tested at": "20 µM", "quantity": "remaining signal", "result": "0%"}
{"SMILES": "COc1cc(Nc2cnc(C#N)c(O[C@H](C)CN(C)C)n2)ncc1-c1cnn(C)c1", "effect on": "enzyme activity", "action": "inhibitor", "method": "radiometric", "tested at": "10 µM", "quantity": "remaining activity", "result": "24%"}
{"SMILES": "COc1ccc(COc2ccc(Cc3cnc(N)nc3N)cc2OC)cc1", "effect on": "cell-free assay", "tested at": "0.5 µM", "quantity": "remaining signal", "result": "107%"}
{"SMILES": "CC(C)(C)C(=O)c1sc(NC2CCCCC2)nc1N", "effect on": "enzyme activity", "action": "inhibitor", "tested at": "10 µM", "quantity": "remaining activity", "result": "106%"}
{"SMILES": "O=C1NC(=O)c2cc(Nc3ccc(F)cc3)c(Nc3ccc(F)cc3)cc21", "effect on": "cell-free assay", "tested at": "0.5 µM", "quantity": "remaining signal", "result": "94.3%"}
{"SMILES": "COc1ccc2c(O[C@@H]3C[C@H]4C(=O)N[C@]5(C(=O)O)CC5/C=C\\CCCCC[C@H](NC(=O)OC5CCCC5)C(=O)N4C3)cc(-c3csc(NC(=O)C(C)C)n3)nc2c1C (stereo partly shown)", "effect on": "cell-free assay", "method": "competition with immobilised ligand", "tested at": "1 µM", "quantity": "remaining binding", "result": "80%"}
{"SMILES": "Cc1ccc(Nc2nccc(N(C)c3ccc4c(C)n(C)nc4c3)n2)cc1S(N)(=O)=O", "effect on": "enzyme activity", "action": "inhibitor", "tested at": "0.3 µM", "quantity": "inhibition", "result": "-2%"}
{"SMILES": "CS(=O)(=O)Nc1cccc(-c2csc(NC(=O)CSc3nc4nccnc4c(=O)n3CCc3ccccc3)n2)c1", "effect on": "enzyme activity", "action": "inhibitor", "tested at": "10 µM", "quantity": "inhibition", "result": "9%"}
{"SMILES": "CCCOc1ccc(OC)c(F)c1C(=O)c1ccc(C(=O)N[C@@H]2CNC[C@H]2NC(=O)c2ccc3[nH]ncc3c2)cc1", "effect on": "enzyme activity", "action": "inhibitor", "tested at": "10 µM", "quantity": "remaining activity", "result": "69%"}
{"SMILES": "Cc1ccc(C(=O)NCc2ccsc2)cc1C#Cc1cn(C(C)C)c2ncnc(N)c12", "effect on": "enzyme activity", "action": "inhibitor", "tested at": "1 µM", "quantity": "activity vs control", "result": "2%"}
{"SMILES": "CC(C)(C)c1nc2c(s1)c1nc(N)ncc1c1ccc(NS(=O)(=O)c3c(F)cccc3F)c(F)c12", "effect on": "enzyme activity", "action": "inhibitor", "method": "radiometric", "tested at": "1 µM", "quantity": "remaining activity", "result": "109%"}
{"SMILES": "Cc1cnc(NC2CCOCC2)nc1-n1cnc(C(=O)NC(CN)c2cc(F)cc(Cl)c2)c1 (stereo not shown)", "effect on": "enzyme activity", "action": "inhibitor", "method": "radiometric", "tested at": "1 µM", "quantity": "remaining activity", "result": "101%"}
{"SMILES": "CNC(=O)c1cc(Oc2ccc(NC(=O)Nc3ccc(Cl)c(C(F)(F)F)c3)cc2)ccn1", "effect on": "enzyme activity", "action": "inhibitor", "tested at": "0.3 µM", "quantity": "inhibition", "result": "23%"}
{"SMILES": "CCc1ccccc1C(=O)Nc1n[nH]c2c(C)c(F)c(C3C(C#N)=C(C)N(C)C(C)=C3C#N)cc12", "effect on": "cell-free assay", "method": "competition with immobilised ligand", "tested at": "1 µM", "quantity": "remaining binding", "result": "61%"}
{"SMILES": "COc1cc(/C=C/C(=O)CC(=O)/C=C/c2ccc(O)c(OC)c2)ccc1O", "effect on": "enzyme activity", "action": "inhibitor", "tested at": "1 µM", "quantity": "activity vs control", "result": "104%"}
{"SMILES": "CN(c1ncccc1CNc1nc(Nc2ccc3c(c2)CC(=O)N3)ncc1C(F)(F)F)S(C)(=O)=O", "effect on": "enzyme activity", "action": "inhibitor", "tested at": "1 µM", "quantity": "inhibition", "result": "29.7%"}
{"SMILES": "Nc1nc(Nc2ccccc2)sc1C(=O)c1c(F)cccc1F", "effect on": "enzyme activity", "action": "inhibitor", "tested at": "10 µM", "quantity": "remaining activity", "result": "71%"}
{"SMILES": "O=C(Nc1ccc(Oc2ccc(F)cc2)cc1)N1CCc2ncccc2[C@H]1c1ccc(F)cc1", "effect on": "cell-free assay", "method": "competition with immobilised ligand", "tested at": "1 µM", "quantity": "remaining binding", "result": "100%"}
{"SMILES": "CCN(CC)CCNC(=O)c1c(C)[nH]c(/C=C2\\C(=O)Nc3ccc(F)cc32)c1C", "effect on": "enzyme activity", "action": "inhibitor", "tested at": "10 µM", "quantity": "inhibition", "result": "52%"}
{"SMILES": "COc1cc(Cl)c(C(=O)N[C@@H](CN[C@H]2CC[C@@H](N)CC2)Cc2ccc(C#N)cc2)cc1-c1ccc(CN[C@H](C)c2ccc(C)cc2)o1", "effect on": "enzyme activity", "action": "inhibitor", "tested at": "1 µM", "quantity": "remaining activity", "result": "93%"}
{"SMILES": "CC(C)(O)[C@H]1CC[C@H](Nc2ccc3ncc(-c4cccc(C(F)(F)F)c4)n3n2)CC1", "effect on": "enzyme activity", "action": "inhibitor", "tested at": "1 µM", "quantity": "remaining activity", "result": "93.9%"}
{"SMILES": "CN(c1ccnc(CNc2nc(Nc3ccc4c(c3)CC(=O)N4)ncc2C(F)(F)F)n1)S(C)(=O)=O", "effect on": "cell-free assay", "method": "competition with immobilised ligand", "tested at": "1 µM", "quantity": "remaining binding", "result": "80%"}
{"SMILES": "COc1cc2ncnc(Nc3ccc(Oc4ccccc4)c(C)c3C)c2cc1OC", "effect on": "enzyme activity", "action": "inhibitor", "tested at": "1 µM", "quantity": "inhibition", "result": "2%"}
{"SMILES": "O=C1NC(c2ccccn2)Sc2ccccc21 (stereo not shown)", "effect on": "cell-free assay", "method": "competition with immobilised ligand", "tested at": "1 µM", "quantity": "remaining binding", "result": "100%"}
{"SMILES": "O=C1Nc2ccc(Cl)cc2C1=Cc1cc(Cl)c(O)c(Cl)c1", "effect on": "cell-free assay", "tested at": "0.5 µM", "quantity": "remaining signal", "result": "95%"}
{"SMILES": "COc1ccc2c(c1)O[C@@H](c1ccc(OC)c(OC)c1)C[C@H]2NC(=O)C1(c2ccc3c(c2)OC(F)(F)O3)CC1", "effect on": "cell-free assay", "method": "competition with immobilised ligand", "tested at": "1 µM", "quantity": "remaining binding", "result": "95%"}
{"SMILES": "O=C(Nc1cnn(-c2csc(C(=O)NC3COC3)c2)c1)Nc1ccccc1Cl", "effect on": "enzyme activity", "action": "inhibitor", "tested at": "5 µM", "quantity": "remaining activity", "result": "101%"}
{"SMILES": "O=C(NC[C@@H]1[C@H]2CN(C(=O)OCc3cc(C(F)(F)F)cc(C(F)(F)F)c3)C[C@@H]12)c1ccc2[nH]nnc2c1", "effect on": "cell-free assay", "method": "competition with immobilised ligand", "tested at": "1 µM", "quantity": "remaining binding", "result": "79%"}
{"SMILES": "CCN(CC)c1ccc(C2=NNC(=O)CC2C)cc1[N+](=O)[O-] (stereo not shown)", "effect on": "enzyme activity", "action": "inhibitor", "tested at": "10 µM", "quantity": "remaining activity", "result": "97%"}
{"SMILES": "O=C(N1CCS(=O)(=O)CC1)N1C[C@H](c2ccc(OC(F)(F)F)cc2)C[C@H](c2nc(C3CC3)no2)C1", "effect on": "cell-free assay", "method": "competition with immobilised ligand", "tested at": "1 µM", "quantity": "remaining binding", "result": "100%"}
{"SMILES": "FC(F)c1nc2ccccc2n1-c1nc(N2CCOCC2)nc(N2CCOCC2)n1", "effect on": "enzyme activity", "action": "inhibitor", "tested at": "10 µM", "quantity": "remaining activity", "result": "106%"}
